SENP1 FRET inh: human SENP1 catalytic domain inhibitors, primary screen, biochemical, FRET, uHTS; Sentrin-specific protease 1 (Homo sapiens), Q9P0U3; recombinant SENP1 catalytic domain, CyPet-SUMO1-YPet FRET cleavage; inhibition, % at 10 µM; hit rate 0.21% among 360,000; AID 624204, 2012;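 active = inhibition at least 30% at 10 µM, raw YFP signal under a set limit, fluorescence ratio 0.5 to 1.5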
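Test system: human SENP1 catalytic domain; medium: Tris pH 8 buffer plus EDTA, NaCl, BME, BSA, NP40, catalase; incubation: 50 min reaction at room temperature; technique: FRET, CFP and YFP emission; controls: no-enzyme low control and enzyme-plus-DMSO high control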
SENP8 block-1: human SENP8 protease inhibitors, primary screen, biochemical, fluorescence, Nedd8 protein substrate, uHTS; inhibition, % at 20 µM; recombinant SENP8; Sentrin-specific protease 8 (Homo sapiens), Q96LD8; hit rate 0.64% among 360,000; in the data active = inhibition mostly above about 40%, no sharp cut-off; inactive = mostly below about 27%
Target sequence (Q96LD8 whole entry, looked up): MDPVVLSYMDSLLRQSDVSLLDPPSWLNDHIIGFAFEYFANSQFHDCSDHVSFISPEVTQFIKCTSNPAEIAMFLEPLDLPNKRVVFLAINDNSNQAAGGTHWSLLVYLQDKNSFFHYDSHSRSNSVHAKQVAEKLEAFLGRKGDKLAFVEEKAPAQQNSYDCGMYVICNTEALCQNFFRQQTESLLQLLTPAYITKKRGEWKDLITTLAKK
SENP6 block: SENP6 protease inhibitors, primary screen, biochemical, luminescence, uHTS; Recombinant SENP6 catalytic domain, aminoluciferin luminescence; hit rate 1.8% among 330,000; inhibition, % at 10 µM; AID 2599, 2010;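 active = inhibition above about 50% at the single tested dose, limit read from the data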
Target sequence (Q9GZR1 628-1112 limits assumed): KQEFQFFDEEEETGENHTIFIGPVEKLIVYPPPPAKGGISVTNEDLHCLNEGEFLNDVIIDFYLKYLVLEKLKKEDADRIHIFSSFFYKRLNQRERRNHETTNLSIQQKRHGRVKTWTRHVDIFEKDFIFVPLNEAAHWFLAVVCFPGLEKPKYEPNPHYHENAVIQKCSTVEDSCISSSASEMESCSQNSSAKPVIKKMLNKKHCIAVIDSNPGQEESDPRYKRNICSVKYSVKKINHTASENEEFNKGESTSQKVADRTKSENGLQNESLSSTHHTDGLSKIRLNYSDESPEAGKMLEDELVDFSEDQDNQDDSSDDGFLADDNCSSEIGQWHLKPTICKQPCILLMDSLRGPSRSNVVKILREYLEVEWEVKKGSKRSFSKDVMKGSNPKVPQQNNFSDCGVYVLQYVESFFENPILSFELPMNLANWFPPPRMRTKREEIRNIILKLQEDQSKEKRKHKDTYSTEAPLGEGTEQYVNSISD
SENP8 block-2: SENP8 protease inhibitors, primary screen, biochemical, luminescence; hit rate 1.2% among 330,000; AID 2540, 2010; inhibition, % at 10 µM; Sentrin-specific protease 8 (Homo sapiens), Q96LD8; purified SENP8, Z-RLRGG-aminoluciferin cleavage; in the data active = inhibition above about 50%
SENP7 block: SENP7 protease inhibitors, primary screen, biochemical, luminescence, uHTS. Sentrin-specific protease 7 (Homo sapiens), Q9BQF6. recombinant SENP7, Z-RLRGG-aminoluciferin luminescence, 40 min. inhibition, % at 5 µM. hit rate 1.5% among 330,000;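 active = inhibition above about 50% at the single test dose, limit read from the data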
Of the large screens only hits and unclear results are named; the others gave an inactive call. Sampled rows, rich in hits. Any-hit rate of the full collection: about 2.5%.

Cc1ccc2c(c1)-c1c(ssc1=S)C(C)(C)N2C(=O)CSc1nncn1C	SENP8 block-1 42.8
COc1cc(NC(=O)C(C)(C)C)c(C(=O)OCC(=O)Nc2cc(C)on2)cc1OC	none (no result: SENP6 block, SENP8 block-2, SENP7 block)
CC(=O)Cc1nsc(NC(=O)c2oc(-c3ccccc3Cl)cc2C)n1	none
COc1cc(C2C3=C(COC3=O)Oc3cc4c(cc32)OCO4)cc(OC)c1OC (stereo not given)	SENP8 block-1 43.5 (no result: SENP6 block, SENP8 block-2, SENP7 block)
O=C(N/N=C\c1ccc(F)cc1)c1ccc(F)cc1	none
CCN1CCN(c2ncnc3c2cnn3-c2ccccc2)CC1	none
Cc1oc2c(c1C(=O)NCc1cccnc1)C(=O)c1ccccc1C2=O	SENP6 block 84.3, SENP7 block 73.6 (no result: SENP1 FRET inh, SENP8 block-1)
CCCN1C(=O)/C(=C/c2ccco2)SC1=Nc1ccc(OC)cc1	SENP8 block-1 47.6
Cc1cc(C)c(NS(=O)(=O)c2ccccc2)c(C)c1NS(=O)(=O)c1ccccc1	none (no result: SENP6 block, SENP8 block-2, SENP7 block)
Fc1ccc(N2CCN(C3=Nc4cccc5cccc3c45)CC2)cc1	SENP1 FRET inh 89.6
CCc1ccc2[nH]c(O)c(N=Nc3nc(-c4ccccc4)cs3)c2c1	SENP1 FRET inh 32.7
CCOC(=O)c1sc(NC(=S)NC(=O)c2ccc(OC)cc2)nc1C	none
Nc1ccc(N=Nc2ccccc2)c2ccccc12	none
CC(=O)c1c(C)oc2c1C(=O)c1ccccc1C2=O	SENP8 block-1 40.9 (no result: SENP6 block, SENP8 block-2, SENP7 block)
CCCCNC(=O)C1(C)CCN1C(=O)c1ccc(OC)c(C(F)(F)F)c1 (stereo not given)	none (no result: SENP6 block, SENP8 block-2, SENP7 block)
O=C(O)C1CSC(c2ccncc2)N1 (stereo not given)	SENP1 FRET inh 64.6
COc1ccc(-c2nn3c(=O)c(C)nnc3s2)cc1	none
Cc1cc(=O)n2cn[nH]c2n1	none (no result: SENP6 block, SENP8 block-2, SENP7 block)
O=S1(=O)CCN(Cc2cccnc2)CC1	none (no result: SENP6 block, SENP8 block-2, SENP7 block)
COc1cccc(/C=C2\SC(=S)N(CCCC(=O)N3CCCC3)C2=O)c1	SENP6 block 78.1, SENP7 block 64.8
COc1cccc(NC(=O)c2cc3cccc(OC)c3o/c2=N\O)c1	SENP7 block 82.3 (no result: SENP1 FRET inh, SENP8 block-1)
CC(Sc1nnnn1-c1ccc(Cl)cc1)C(=O)NCC(=O)Nc1ccc(F)c(F)c1F (stereo not given)	none
Cc1cccc2c(N=Nc3ccc(S(=O)(=O)Nc4cccc(Cl)c4)cc3[N+](=O)[O-])c(O)[nH]c12	SENP8 block-1 47.4
Nc1ccc(OCc2ccco2)cc1	SENP7 block 54.4
COc1ccc(CC2=C(O)c3ccccc3C(=O)C2=O)cc1	SENP8 block-1 68.4
CC(C)(C)C(C(=O)NC1CCCC1)N1CCN(c2ncccc2C#N)CC1 (stereo not given)	none (no result: SENP6 block, SENP8 block-2, SENP7 block)
Cc1cc(C)cc(NC(=O)Nc2ccc3c(c2)CCC3)c1	none
CC(/C=C(\NC(=O)c1ccccc1)C(=O)N=Nc1c(O)[nH]c2ccc(C)cc12)=C\c1ccccc1	SENP8 block-1 51.3
N/C(=N\OC(=O)c1cc(Cl)ccc1Cl)c1ccncc1	none
CC(=O)[C@H]1[C@H](c2cccc(Cl)c2)C(C#N)(C#N)[C@@H]2c3ccccc3C=CN21	SENP6 block 66.9 (no result: SENP1 FRET inh, SENP8 block-1)
O=C(O)c1ccc(COc2ccc3c(c2)CCC3)cc1	SENP6 block 94.8, SENP8 block-2 83.7, SENP7 block 51.0
Cc1ccc(S(=O)(=O)N(C)c2ccc(C(=O)NCCc3ccccc3)cc2)cc1	none
CC1CCN(c2ccc([N+](=O)[O-])cn2)CC1	none
CCOC(=O)CNC(=O)CSc1nnc(NC(=O)c2ccc(C)cc2)s1	none
Cc1ccc(S(=O)(=O)/N=C2\C=C(NS(=O)(=O)c3ccccc3)C(=O)c3ccccc32)c(C)c1	SENP8 block-1 49.6 (no result: SENP6 block, SENP8 block-2, SENP7 block)
Clc1c(CSc2nc3ccccc3o2)nc2ccccn12	SENP6 block 52.3
CC(C(=O)Nc1ccc(O)cc1C(=O)O)N1C(=O)/C(=C\c2cccs2)SC1=S (stereo not given)	SENP8 block-1 61.5
COc1cc(NCCCC(C)N)c2ncccc2c1 (stereo not given)	SENP8 block-1 57.0 (no result: SENP6 block, SENP8 block-2, SENP7 block)
Cc1ccc2c(c1)N(C(=O)CCC(=O)NC1CCCCCC1)CC(C)O2 (stereo not given)	none
O=C1c2ccccc2C(=O)c2c1oc(C(F)(F)F)c2C(=O)c1ccccc1	SENP8 block-1 72.8, SENP6 block 77.3, SENP8 block-2 59.2
OCCNc1ncnc2c1ncn2[C@H]1CN(Cc2ccc(Cl)cc2)C[C@@H](CO)O1	none (no result: SENP6 block, SENP8 block-2, SENP7 block)
CN1CCN(C2=C(Cl)C(=O)c3ccccc3C2=O)CC1	SENP8 block-1 73.1 (no result: SENP6 block, SENP8 block-2, SENP7 block)
O=C(COc1ccc(F)cc1F)N1CCCCCCC1	none
COc1cccc(/C(C)=N/NC(=O)c2ccc(N(C)C)cc2)c1	SENP6 block 69.2, SENP8 block-2 54.8
CCOc1cc(/C=N\Nc2ncc(F)c(N3CCOCC3)n2)ccc1Oc1nc(Cl)ncc1F	none
COc1ccc(NC(=O)Cn2c(CCC(=O)O)ccc2-c2ccc(C)cc2)cc1	none
Cc1ccc(/C(N)=N/OC(=O)C(C)c2ccc([N+](=O)[O-])cc2)cc1 (stereo not given)	none
C/C(N)=C(/C#N)C(=O)COC(=O)c1ccc(NC(N)=O)cc1	none
O=C(/C=C/c1ccccc1)c1c[nH]c2ccccc12	SENP6 block 57.9, SENP7 block 84.0
Cc1ccc(-n2nc3ccc(N)cc3n2)cc1	SENP6 block 88.7, SENP8 block-2 80.3
O=C(NC(=S)NNC(=O)c1ccccc1O)c1ccc([N+](=O)[O-])cc1	SENP6 block 76.7
Cc1cc2nn(-c3ccc(F)cc3)nc2cc1N	SENP6 block 76.1, SENP8 block-2 70.5
CC(C)(C)c1ccc(S(=O)(=O)/N=C2\C=C(NS(=O)(=O)c3ccccc3)C(=O)c3ccccc32)cc1	SENP8 block-1 51.1
Cc1cccc(/C=c2\s/c(=C\C(=O)C(C)(C)C)[nH]c2=O)c1	none
c1ccc(C2=Nc3ccccc3SC2c2nc3ccccc3[nH]2)cc1 (stereo not given)	SENP6 block 52.4, SENP7 block 54.5 (no result: SENP1 FRET inh, SENP8 block-1)
O=[N+]([O-])c1ccc2[nH]c(O)c(N=NC(=S)Nc3cccnc3)c2c1	SENP8 block-1 41.6
Oc1c(CN2CCOCC2)cc(CN2CCOCC2)c(O)c1O	SENP8 block-1 52.2 (no result: SENP6 block, SENP8 block-2, SENP7 block)
C[C@]12CCC[C@H](O1)c1c(cc3c(c1O)C(=O)c1c(O)cc(O)cc1C3=O)O2	SENP1 FRET inh 31.1, SENP8 block-1 57.7
COc1ccc2c(c1)CCc1sc(NC(=O)c3ccc(C)cc3)nc1-2	none
COc1cccc(/C=C2\SC(=S)N(CCCC(=O)N3CCCCC3CCO)C2=O)c1 (stereo not given)	none
COc1ccccc1NC1=C(NC(C)=O)C(=O)c2ccccc2C1=O	none (no result: SENP6 block, SENP8 block-2, SENP7 block)

Source: PubChem
